In ChEMBL document CHEMBL1138143, “A new class of blockers of the voltage-gated potassium channel Kv1.3 via modification of the 4- or 7-position of khellinone” (J Med Chem, 2006) one finds EC50 data, which are given here for 57 compounds.

By EC50 is commonly meant the midpoint of the concentration-response curve. A low value points to greater potency.

In experiment [1] the target is Potassium voltage-gated channel subfamily A member 3 (Mus musculus, UniProt P16390). The experiment in a line: Effect on blockade of mouse Kv1.3 channel expressed in L929 cells. Format: functional, cell-based. Put shortly: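 Whole-cell patch clamp on L929 cells stably expressing mouse Kv1.3, holding potential -80 mV. Bath: Ringer (160 mM NaCl, 4.5 mM KCl, 2 mM CaCl2, 1 mM MgCl2, 10 mM HEPES, pH 7.4). Pipette: 134 mM KF, 2 mM MgCl2, 10 mM HEPES, 10 mM EGTA, pH 7.2. Current elicited by 500-ms pulses to 40 mV every 45 s. Series resistance compensation of 60-80% applied above 2 nA.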

In experiment [2] the target is Potassium voltage-gated channel subfamily A member 1 (Homo sapiens, UniProt Q09470). The experiment in a line: Effect on blockade of Kv1.1 channel. Format: functional. Put shortly: (§1)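 Whole-cell patch clamp with a holding potential of -80 mV on cell lines stably expressing Kv1.1, Kv1.2, Kv1.4 or Kv1.5. Recording followed previously described methods. EC50 came from a Hill equation fit to the reduction of area under the current curve.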

Another experiment relates to T-cell. The experiment in a line: Inhibition of anti-CD3 antibody stimulated human T cell proliferation. It counts as functional, cell-based. Put shortly: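 Human PBMCs were isolated from healthy donors by density gradient and plated at 2 × 10^5 cells/well in RPMI 1640 with 10% FCS. Cells were preincubated with compound for 30 min, then stimulated with 5 ng/mL anti-CD3 for 48 h. [3H]-thymidine (1 µCi/well) was added for the last 6 h. Done in triplicate and normalized to maximal control incorporation.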

Experiment [3] concerns the target Potassium voltage-gated channel subfamily A member 4 (Homo sapiens, UniProt P22459). Kind of experiment: Effect on blockade of Kv1.4 channel. Format: functional. In a few lines: as §1
For experiment [4], the target named is Potassium voltage-gated channel subfamily A member 5 (Homo sapiens, UniProt P22460). Kind of experiment: Effect on blockade of Kv1.5 channel. Format: functional. Put shortly:
as §1

The target in experiment [5] is Potassium voltage-gated channel subfamily A member 2 (Homo sapiens, UniProt P16389). The experiment in a line: Effect on blockade of Kv1.2 channel. Format: functional. In a few lines:
as §1

The target of experiment [6] is Voltage-gated inwardly rectifying potassium channel KCNH2 (Homo sapiens, UniProt Q12809). The experiment in a line: Effect on blockade of Kv11.1 channel. It counts as functional.
Sequence of Voltage-gated inwardly rectifying potassium channel KCNH2 (Q12809 whole entry): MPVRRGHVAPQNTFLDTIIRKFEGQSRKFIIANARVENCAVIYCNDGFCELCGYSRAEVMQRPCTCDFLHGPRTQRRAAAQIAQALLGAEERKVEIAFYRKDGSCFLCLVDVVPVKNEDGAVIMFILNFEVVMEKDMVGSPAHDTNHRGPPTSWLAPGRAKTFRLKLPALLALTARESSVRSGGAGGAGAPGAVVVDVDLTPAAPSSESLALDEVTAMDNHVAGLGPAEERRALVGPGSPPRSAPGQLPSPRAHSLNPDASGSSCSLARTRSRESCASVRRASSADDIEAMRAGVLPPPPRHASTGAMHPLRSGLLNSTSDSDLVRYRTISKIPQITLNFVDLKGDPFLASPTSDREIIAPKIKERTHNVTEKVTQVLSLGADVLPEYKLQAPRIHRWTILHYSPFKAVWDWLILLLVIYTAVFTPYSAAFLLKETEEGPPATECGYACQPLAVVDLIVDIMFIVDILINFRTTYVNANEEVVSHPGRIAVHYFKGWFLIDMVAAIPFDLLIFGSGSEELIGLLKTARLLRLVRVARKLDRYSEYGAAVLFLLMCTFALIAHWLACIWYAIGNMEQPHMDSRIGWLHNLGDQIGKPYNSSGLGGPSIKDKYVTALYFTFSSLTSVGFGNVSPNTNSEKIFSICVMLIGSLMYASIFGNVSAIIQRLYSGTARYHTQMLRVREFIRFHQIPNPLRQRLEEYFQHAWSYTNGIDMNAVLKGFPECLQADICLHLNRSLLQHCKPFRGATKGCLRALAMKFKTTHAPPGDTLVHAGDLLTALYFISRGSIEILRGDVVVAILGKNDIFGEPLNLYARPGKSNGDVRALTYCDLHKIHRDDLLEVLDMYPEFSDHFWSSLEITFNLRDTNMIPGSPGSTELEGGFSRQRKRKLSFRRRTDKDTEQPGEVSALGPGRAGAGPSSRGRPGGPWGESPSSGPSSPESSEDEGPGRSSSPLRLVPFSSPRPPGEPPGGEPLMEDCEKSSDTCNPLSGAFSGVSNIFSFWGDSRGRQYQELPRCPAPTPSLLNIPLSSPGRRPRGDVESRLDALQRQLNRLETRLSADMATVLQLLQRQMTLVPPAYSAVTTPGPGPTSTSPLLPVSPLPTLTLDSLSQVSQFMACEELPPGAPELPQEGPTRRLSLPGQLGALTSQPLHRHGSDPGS

Sequence of Potassium voltage-gated channel subfamily A member 3 (P16390 whole entry): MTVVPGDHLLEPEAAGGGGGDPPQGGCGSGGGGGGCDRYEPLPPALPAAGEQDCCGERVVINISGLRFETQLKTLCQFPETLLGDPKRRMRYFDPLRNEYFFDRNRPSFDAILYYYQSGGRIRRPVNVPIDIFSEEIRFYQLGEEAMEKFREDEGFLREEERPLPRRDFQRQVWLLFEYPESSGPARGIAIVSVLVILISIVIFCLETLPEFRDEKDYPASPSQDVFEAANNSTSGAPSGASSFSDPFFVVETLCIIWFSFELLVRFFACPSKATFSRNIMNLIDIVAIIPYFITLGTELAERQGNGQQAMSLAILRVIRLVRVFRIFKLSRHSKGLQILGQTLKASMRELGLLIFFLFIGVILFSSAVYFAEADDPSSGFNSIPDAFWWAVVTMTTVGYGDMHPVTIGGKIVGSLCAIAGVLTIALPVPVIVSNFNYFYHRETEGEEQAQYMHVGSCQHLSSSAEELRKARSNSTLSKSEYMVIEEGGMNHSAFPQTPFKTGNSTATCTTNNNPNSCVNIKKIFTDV
Sequence of Potassium voltage-gated channel subfamily A member 1 (Q09470 whole entry): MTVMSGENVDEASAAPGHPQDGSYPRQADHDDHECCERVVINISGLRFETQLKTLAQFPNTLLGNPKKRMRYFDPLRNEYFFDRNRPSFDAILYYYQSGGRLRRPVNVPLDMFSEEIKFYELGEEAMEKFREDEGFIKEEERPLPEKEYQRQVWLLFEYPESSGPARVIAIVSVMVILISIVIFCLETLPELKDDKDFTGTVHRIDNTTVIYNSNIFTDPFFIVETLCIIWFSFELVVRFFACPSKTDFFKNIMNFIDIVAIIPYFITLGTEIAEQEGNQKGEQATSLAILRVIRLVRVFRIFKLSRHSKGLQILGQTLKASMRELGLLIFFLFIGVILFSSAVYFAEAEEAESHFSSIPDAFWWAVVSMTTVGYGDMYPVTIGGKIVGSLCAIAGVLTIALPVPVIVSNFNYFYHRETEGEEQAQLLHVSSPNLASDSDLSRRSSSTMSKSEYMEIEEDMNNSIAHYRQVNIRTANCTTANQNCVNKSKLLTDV
Sequence of Potassium voltage-gated channel subfamily A member 2 (P16389 whole entry): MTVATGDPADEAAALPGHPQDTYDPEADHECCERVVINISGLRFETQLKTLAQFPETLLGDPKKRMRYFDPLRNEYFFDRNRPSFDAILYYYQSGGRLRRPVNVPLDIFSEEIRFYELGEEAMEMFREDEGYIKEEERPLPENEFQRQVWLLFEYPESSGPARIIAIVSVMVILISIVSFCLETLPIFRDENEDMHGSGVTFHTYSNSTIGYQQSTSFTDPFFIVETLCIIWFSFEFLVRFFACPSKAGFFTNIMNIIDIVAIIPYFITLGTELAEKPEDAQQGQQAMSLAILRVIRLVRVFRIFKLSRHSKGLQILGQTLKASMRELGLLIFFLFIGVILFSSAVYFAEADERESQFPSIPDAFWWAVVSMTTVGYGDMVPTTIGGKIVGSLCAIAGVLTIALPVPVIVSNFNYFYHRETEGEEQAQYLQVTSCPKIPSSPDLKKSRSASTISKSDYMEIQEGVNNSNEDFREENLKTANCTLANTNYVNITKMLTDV
Sequence of Potassium voltage-gated channel subfamily A member 4 (P22459 whole entry): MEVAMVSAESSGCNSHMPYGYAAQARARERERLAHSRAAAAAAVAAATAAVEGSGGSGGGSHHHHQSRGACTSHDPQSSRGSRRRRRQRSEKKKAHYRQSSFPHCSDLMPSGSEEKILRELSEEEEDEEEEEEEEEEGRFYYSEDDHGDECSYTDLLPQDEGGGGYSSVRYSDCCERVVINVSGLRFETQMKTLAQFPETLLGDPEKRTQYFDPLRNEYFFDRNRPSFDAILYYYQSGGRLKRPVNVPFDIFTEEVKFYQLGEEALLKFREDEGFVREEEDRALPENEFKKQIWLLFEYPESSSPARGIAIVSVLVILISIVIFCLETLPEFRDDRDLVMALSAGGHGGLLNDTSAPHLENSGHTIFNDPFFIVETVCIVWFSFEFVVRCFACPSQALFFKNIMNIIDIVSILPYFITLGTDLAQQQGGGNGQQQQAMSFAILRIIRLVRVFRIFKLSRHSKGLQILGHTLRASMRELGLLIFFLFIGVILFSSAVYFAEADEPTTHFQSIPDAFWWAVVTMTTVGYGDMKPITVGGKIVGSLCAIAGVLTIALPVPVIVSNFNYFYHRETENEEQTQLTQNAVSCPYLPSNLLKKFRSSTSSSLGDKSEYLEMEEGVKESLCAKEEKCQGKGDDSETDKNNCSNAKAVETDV
Sequence of Potassium voltage-gated channel subfamily A member 5 (P22460 whole entry): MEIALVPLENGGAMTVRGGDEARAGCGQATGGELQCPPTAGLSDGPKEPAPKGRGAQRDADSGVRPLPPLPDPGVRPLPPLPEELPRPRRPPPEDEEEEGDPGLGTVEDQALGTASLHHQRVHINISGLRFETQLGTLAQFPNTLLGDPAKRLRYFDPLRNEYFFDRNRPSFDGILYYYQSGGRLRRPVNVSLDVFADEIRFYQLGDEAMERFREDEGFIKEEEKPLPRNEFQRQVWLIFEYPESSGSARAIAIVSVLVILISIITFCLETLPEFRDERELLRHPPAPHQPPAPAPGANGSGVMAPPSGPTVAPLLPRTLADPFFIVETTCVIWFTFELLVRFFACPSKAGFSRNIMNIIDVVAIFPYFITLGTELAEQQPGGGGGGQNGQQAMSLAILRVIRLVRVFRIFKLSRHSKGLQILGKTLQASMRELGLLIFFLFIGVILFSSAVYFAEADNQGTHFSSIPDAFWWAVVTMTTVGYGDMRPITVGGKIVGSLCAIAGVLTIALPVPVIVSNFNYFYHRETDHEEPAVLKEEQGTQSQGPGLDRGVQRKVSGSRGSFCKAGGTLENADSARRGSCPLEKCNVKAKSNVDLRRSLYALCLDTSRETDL

`COc1c(C(C)=O)c(O)c(OCc2ccccc2)c2occc12` yielded an EC50 in experiment [1] of 1200 nM.
Consider `COc1c(C(C)=O)c(O)c(OCc2ccc(Br)cc2)c2occc12`, for which the EC50 in experiment [2] was determined as 1200 nM; in the experiment with T-cell, 2500 nM; in experiment [3] it was 4300 nM; in experiment [4] it was 900 nM; in experiment [1], 400 nM; in experiment [5], 1400 nM.
In experiment [1], `COc1c(C(C)=O)c(O)c(OCc2ccc(-c3ccccc3)cc2)c2occc12` yielded an EC50 of 1200 nM.
Still for that read-out and setting: to `CCCCCOc1c(O)c(C(C)=O)c(OC)c2ccoc12` belongs 3000 nM; to `COc1c(O)c(C(C)=O)c(OCc2cccc(OC(F)(F)F)c2)c2ccoc12`, 550 nM.
For `COc1c(C(C)=O)c(O)c(OCc2ccc3ccccc3c2)c2occc12`, the response in experiment [1] was half-maximal at 5000 nM (EC50).
In experiment [1], `COc1c(O)c(C(C)=O)c(OCc2ccc(F)cc2)c2ccoc12` yielded an EC50 of 1000 nM.
On the same count and under the same terms, as for `COc1c(O)c(C(C)=O)c(OCc2ccc(C(C)(C)C)cc2)c2ccoc12`, the figure is 1500 nM.
Consider `COc1c(C(C)=O)c(O)c(OCc2ccc(C(=O)c3ccccc3)cc2)c2occc12`, for which a half-maximal response in experiment [1] (EC50) required 500 nM.
Compound `COc1ccc(COc2c(C(C)=O)c(O)c(OC)c3occc23)cc1` registered an EC50 in experiment [1] of 1500 nM.
The same measure, in the same setting: to `COc1c(O)c(C(C)=O)c(OCc2cccc(C(=O)O)c2)c2ccoc12` belongs greater than 10000 nM; to `COc1c(O)c(C(C)=O)c(OCc2ccc(Br)cc2)c2ccoc12`, 500 nM; to `COc1c(C(C)=O)c(O)c(OCc2ccccc2-c2ccccc2)c2occc12`, 1100 nM.
Same read-out and setting: as for `COc1c(O)c(C(C)=O)c(OCc2ccccc2Cl)c2ccoc12`, the figure is 1200 nM; as for `COc1cccc(COc2c(C(C)=O)c(O)c(OC)c3occc23)c1`, 680 nM; as for `CCCCCOc1c(C(C)=O)c(O)c(OC)c2occc12`, 4000 nM.
On the same count and under the same terms, to `COc1c(C(C)=O)c(O)c(OCc2cccc(F)c2)c2occc12` belongs 750 nM.
In turn, `CCOc1c(C(C)=O)c(O)c(OC)c2occc12` gave an EC50 in experiment [1] of 7000 nM.
The same measure, in the same setting: as for `COc1c(O)c(C(C)=O)c(OCc2ccc(OCc3ccccc3)cc2)c2ccoc12`, the figure is 8800 nM; as for `COc1c(O)c(C(C)=O)c(OCc2ccccc2-c2ccccc2)c2ccoc12`, 2000 nM.
The same measure, in the same setting: as for `CCCOc1c(C(C)=O)c(O)c(OC)c2occc12`, the figure is 5000 nM; as for `COc1c(C(C)=O)c(O)c(OCc2ccccc2Cl)c2occc12`, 700 nM; as for `COc1c(O)c(C(C)=O)c(OCc2ccc(C(=O)c3ccccc3)cc2)c2ccoc12`, 500 nM.
On the same count and under the same terms, as for `CCOc1c(O)c(C(C)=O)c(OC)c2ccoc12`, the figure is 10000 nM; as for `COc1c(C(C)=O)c(O)c(OCc2ccc(OCc3ccccc3)cc2)c2occc12`, 6300 nM.
The compound `COc1c(O)c(C(C)=O)c(OCc2ccccc2F)c2ccoc12` returned an EC50 in experiment [1] of 1700 nM.
In turn, `COc1c(C(C)=O)c(O)c(OC)c2occc12` displayed an EC50 in experiment [1] of 45000 nM.
`COc1c(C(C)=O)c(O)c(OCc2ccc(Cl)cc2)c2occc12` displayed an EC50 in experiment [1] of 420 nM.
In the case of `CCOc1c(C(C)=O)c(O)c(OCC)c2occc12`, the EC50 in experiment [1] stood at 6000 nM.
Take `COc1c(C(C)=O)c(O)c(OCc2cccc(OC(F)(F)F)c2)c2occc12`: in experiment [1], a half-maximal effect (EC50) was put at 450 nM.
The same measure, in the same setting: to `COc1c(O)c(C(C)=O)c(OCc2cccc3ccccc23)c2ccoc12` belongs 8000 nM; to `COc1c(O)c(C(C)=O)c(OCc2ccc(-c3ccccc3)cc2)c2ccoc12`, 900 nM; to `COc1c(O)c(C(C)=O)c(OCc2cccc([N+](=O)[O-])c2)c2ccoc12`, 1400 nM.
For the compound `COc1c(O)c(C(C)=O)c(OCc2ccc(Cl)cc2)c2ccoc12`, the EC50 in experiment [2] is 1700 nM; with T-cell, 2500 nM; in experiment [6], 5000 nM; in experiment [3], 4800 nM; in experiment [4], 700 nM; in experiment [1], 480 nM. Further, in experiment [5], the EC50 is 2500 nM.
As for `COc1c(O)c(C(C)=O)c(OCc2cccc(Cl)c2)c2ccoc12`, the EC50 in experiment [1] was determined as 1400 nM.
With `COc1c(C(C)=O)c(O)c(OCc2cccc(C)c2)c2occc12`, in experiment [1], the EC50 amounted to 1200 nM.
The same measure, in the same setting: to `COc1c(O)c(C(C)=O)c(OCc2ccccc2)c2ccoc12` belongs 2500 nM; to `COc1c(C(C)=O)c(O)c(OCc2ccccc2F)c2occc12`, 2500 nM.
On the same count and under the same terms, as for `COc1c(O)c(C(C)=O)c(OCc2cccc(F)c2)c2ccoc12`, the figure is 1200 nM.
Compound `CCOc1c(C(=O)/C=C/c2cccc(O)c2)c(O)c(OC)c2occc12` displayed an EC50 in experiment [1] of 2500 nM.
`COc1c(O)c(C(C)=O)c(OCc2cccc(C)c2)c2ccoc12` had an EC50 in experiment [1] of 1000 nM.
On to `COc1c(C(C)=O)c(O)c(OCc2cccc(Cl)c2)c2occc12`, for which the EC50 in experiment [1] is 600 nM.
Turning to `COc1c(C(C)=O)c(O)c(OCc2ccc(F)cc2)c2occc12`, a half-maximal response in experiment [1] (EC50) required 700 nM.
On the same count and under the same terms, to `COc1c(O)c(C(C)=O)c(OCc2ccc3ccccc3c2)c2ccoc12` belongs 5000 nM; to `CCOc1c(C(C)=O)c(OCCCCCCOc2c(C(C)=O)c(OCC)c3ccoc3c2OC)c(OC)c2occc12`, 800 nM.
Same read-out and setting: as for `COc1c(O)c(C(C)=O)c(OCc2ccc(C(C)C)cc2)c2ccoc12`, the figure is 700 nM; as for `COc1c(O)c(C(C)=O)c(OCc2ccc(OC(F)(F)F)cc2)c2ccoc12`, 1800 nM.
As to `CC(=O)c1c(O)c(OCc2ccccc2)c2occc2c1OCc1ccccc1`, the EC50 in experiment [2] was 7000 nM; in experiment [3] it was greater than 20000 nM; in experiment [4], 5000 nM; in experiment [1], 1200 nM; in experiment [5] it was 10000 nM.
As to `COc1c(C(C)=O)c(O)c(OCc2ccc(C(F)(F)F)cc2)c2occc12`, a half-maximal response in experiment [1] (EC50) required 420 nM.
Turning to `COc1c(C(C)=O)c(O)c(OCc2cccc([N+](=O)[O-])c2)c2occc12`, the EC50 in experiment [1] came out at 600 nM.
Compound `COc1c(C(C)=O)c(O)c(OCc2ccc(C(C)(C)C)cc2)c2occc12` returned an EC50 in experiment [1] of 5800 nM.
For the compound `COc1c(C(C)=O)c(O)c(OCc2ccccc2C)c2occc12`, the EC50 in experiment [1] amounted to 1900 nM.
In experiment [1], `COc1c(C(C)=O)c(O)c(OCc2ccc(C(C)C)cc2)c2occc12` showed a concentration for a half-maximal effect (EC50) of 1000 nM.
Consider `CCCOc1c(O)c(C(C)=O)c(OC)c2ccoc12`, for which the EC50 in experiment [1] was found to be 8000 nM.
In experiment [1], `COc1c(O)c(C(C)=O)c(OCc2ccc(C(F)(F)F)cc2)c2ccoc12` registered an EC50 of 510 nM.
Same read-out and setting: to `COc1c(O)c(C(C)=O)c(OCc2ccccc2C)c2ccoc12` belongs 2000 nM; to `COc1c(C(C)=O)c(O)c(OCc2ccc(OC(F)(F)F)cc2)c2occc12`, 600 nM.
